These results are taken from ChEMBL document CHEMBL1127494, “New hexahydroxybiphenyl derivatives as inhibitors of protein kinase C” (J Med Chem, 1994).

The term IC50 denotes the concentration needed to halve the response being measured.

Test [1] addresses Protein kinase C (PKC). Description: Inhibitory activity against protein kinase C of rat brain. The procedure, abridged:
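PKC purified from rat brain. The read-out was 32P transfer from 30 μM [γ-32P]ATP to histone IIIS (200 μg/mL) in 20 mM Hepes pH 7.5 with phosphatidylserine, 10 mM MgCl2, 100 μM CaCl2 and 47.5 μM EGTA, run 10 min at 30 °C. Reactions were TCA-precipitated, filtered and scintillation-counted. Lipid-independent activity was subtracted, and test levels were 4, 43 and 218 μM.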

Test [2] deals with Protein kinase C (PKC). Description: Displacement of [3H]PDBU from protein kinase C. It counts as protein assay, Rattus norvegicus. A general note: Loss of bound radioactivity is the signal in a displacement assay; it reports binding, not function.
Test [3] in a line: Inhibition of c-AMP dependent kinase (PKA) catalytic subunit. Details: species or system Bos taurus.
In test [4] the target is Protein kinase C gamma type (Homo sapiens, UniProt P05129). The test is described as follows: Inhibition of protein kinase C gamma. In a few lines:
(§1)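 Recombinant human enzyme expressed by baculovirus in SF9 cells, then partially purified by homogenizing the pellet in Tris pH 8 detergent buffer, spinning, and running a DEAE column with a 0–500 mM NaCl gradient, with the peak pooled. The reaction was [γ-32P]ATP (30 μM) incorporation into histone IIIS (200 μg/mL) with phosphatidylserine, Ca2+/EGTA and Mg2+ in Hepes pH 7.5, run 10 min at 30 °C. It was stopped with TCA and counted on filters. No-lipid background was subtracted, and compounds were tested at 4, 43 and 218 μM.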

Test [5] deals with Protein kinase C alpha type (Homo sapiens, UniProt P17252). Description: Inhibition of protein kinase C alpha.
The target in test [6] is Protein kinase C delta type (Homo sapiens, UniProt Q05655). Description: Inhibition of protein kinase C delta. The procedure, abridged: as §1

“And” between values parts separate entries of the source, which are not always exact repeats. Identical values can stand only once. Some results are limits rather than exact numbers.

Sequence of Protein kinase C delta type (Q05655 whole entry): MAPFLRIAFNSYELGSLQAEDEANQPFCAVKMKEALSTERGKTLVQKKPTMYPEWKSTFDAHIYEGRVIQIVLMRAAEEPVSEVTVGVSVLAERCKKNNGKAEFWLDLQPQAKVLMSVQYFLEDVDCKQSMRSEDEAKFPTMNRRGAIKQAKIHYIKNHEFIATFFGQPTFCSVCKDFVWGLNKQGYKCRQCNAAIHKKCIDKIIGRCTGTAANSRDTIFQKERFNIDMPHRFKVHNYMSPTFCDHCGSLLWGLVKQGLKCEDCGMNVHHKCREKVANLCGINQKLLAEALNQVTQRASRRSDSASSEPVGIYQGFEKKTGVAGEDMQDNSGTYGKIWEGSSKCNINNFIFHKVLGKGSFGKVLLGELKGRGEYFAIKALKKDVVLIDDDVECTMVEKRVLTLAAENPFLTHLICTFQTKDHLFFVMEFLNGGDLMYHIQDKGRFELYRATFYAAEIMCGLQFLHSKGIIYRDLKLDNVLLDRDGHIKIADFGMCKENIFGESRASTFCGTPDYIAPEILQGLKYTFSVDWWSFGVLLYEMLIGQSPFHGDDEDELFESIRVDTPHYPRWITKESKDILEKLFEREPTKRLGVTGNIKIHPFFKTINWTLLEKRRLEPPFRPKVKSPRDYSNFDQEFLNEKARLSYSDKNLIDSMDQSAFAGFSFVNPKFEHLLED

`c1ccc(COc2cc3c(c(OCc4ccccc4)c2OCc2ccccc2)-c2c(cc(OCc4ccccc4)c(OCc4ccccc4)c2OCc2ccccc2)COC3)cc1` displayed a concentration for half-maximal inhibition (IC50) against Protein kinase C (PKC) [1] of 180 µM.

As for `COC(=O)c1cc(OCc2ccccc2)c(OCc2ccccc2)c(OCc2ccccc2)c1-c1c(C(=O)OC)cc(OCc2ccccc2)c(OCc2ccccc2)c1OCc1ccccc1`, on Protein kinase C (PKC) [1], the IC50 was 180 µM and 131 µM and > 218 µM.

In the case of `O=C1OCC2O[C@@H](O)C3OC(=O)c4cc(O)c(O)c(O)c4-c4c(cc(O)c(O)c4O)C(=O)OC3C2OC(=O)c2cc(O)c(O)c(O)c2-c2c1cc(O)c(O)c2O` (stereo not given in full), the IC50 was < 50 µM at Protein kinase C (PKC) [2], > 218 µM in test [3] and 4 µM on Protein kinase C (PKC) [1].

With `OCc1cc(OCc2ccccc2)c(OCc2ccccc2)c(OCc2ccccc2)c1-c1c(CO)cc(OCc2ccccc2)c(OCc2ccccc2)c1OCc1ccccc1`, the half-inhibitory concentration (IC50) on Protein kinase C (PKC) [2] was > 272 µM; in test [3] it was 21 µM; against Protein kinase C (PKC) [1] it was 70 µM and 55 µM and 88 µM.

For `O=Cc1cc(OCc2ccccc2)c(OCc2ccccc2)c(OCc2ccccc2)c1-c1c(C=O)cc(OCc2ccccc2)c(OCc2ccccc2)c1OCc1ccccc1`, the concentration for half-maximal inhibition (IC50) at Protein kinase C (PKC) [1] turned out to be 131 µM.

Regarding `BrCc1cc(OCc2ccccc2)c(OCc2ccccc2)c(OCc2ccccc2)c1-c1c(CBr)cc(OCc2ccccc2)c(OCc2ccccc2)c1OCc1ccccc1`, the half-inhibitory concentration (IC50) against Protein kinase C (PKC) [1] was found to be 103 µM.

At Protein kinase C (PKC) [1], `CCOC(=O)c1cc(OCc2ccccc2)c(OCc2ccccc2)c(OC)c1-c1c(C(=O)OCC)cc(OCc2ccccc2)c(OCc2ccccc2)c1OC` gave an IC50 of 94 µM.

Regarding `CCOC(=O)c1cc(O)c(O)c(O)c1-c1c(C(=O)OCC)cc(O)c(O)c1O`, the IC50 on Protein kinase C (PKC) [1] is > 218 µM.

Consider `COc1c(OCc2ccccc2)c(OCc2ccccc2)cc(CO)c1-c1c(CO)cc(OCc2ccccc2)c(OCc2ccccc2)c1OC`, for which, at Protein kinase C (PKC) [1], the half-maximal inhibitory concentration (IC50) is > 218 µM.

Take `COc1c(OCc2ccccc2)c(OCc2ccccc2)cc(CBr)c1-c1c(CBr)cc(OCc2ccccc2)c(OCc2ccccc2)c1OC`: the IC50 against Protein kinase C (PKC) [1] was > 218 µM.

`c1ccc(COc2cc3c(c(OCc4ccccc4)c2OCc2ccccc2)-c2c(cc(OCc4ccccc4)c(OCc4ccccc4)c2OCc2ccccc2)C[N+]2(C3)Cc3cc(OCc4ccccc4)c(OCc4ccccc4)c(OCc4ccccc4)c3-c3c(cc(OCc4ccccc4)c(OCc4ccccc4)c3OCc3ccccc3)C2)cc1`: on Protein kinase C (PKC) [1], the IC50 came out at 131 µM.

The molecule `COC(=O)c1cc(OCc2ccccc2)c(OCc2ccccc2)c(OC)c1-c1c(C(=O)OC)cc(OCc2ccccc2)c(OCc2ccccc2)c1OC` yielded a 50% inhibitory concentration (IC50) on Protein kinase C (PKC) [1] of 97 µM.

For the molecule `COc1cc2c(c(OC)c1OC)-c1c(cc(OC)c(OC)c1OC)COC2`, the 50% inhibitory concentration (IC50) at Protein kinase C (PKC) [1] is > 218 µM.

Take `O=C(O[C@@H]1O[C@@H]2COC(=O)c3cc(O)c(O)c(O)c3-c3c(cc(O)c(O)c3O)C(=O)O[C@H]([C@H]1OC(=O)c1cc(O)c(O)c(O)c1)[C@@H]2OC(=O)c1cc(O)c(O)c(O)c1)c1cc(O)c(O)c(O)c1` [PUNICAFOLIN]: the concentration for half-maximal inhibition (IC50) on Protein kinase C (PKC) [2] is < 50 µM; in test [3], > 218 µM; at Protein kinase C (PKC) [1] it was 4 µM.

Take `O=C(O[C@@H]1O[C@@H]2COC(=O)c3cc(O)c(O)c(O)c3-c3c(cc(O)c(O)c3O)C(=O)O[C@H]([C@H]1O)[C@@H]2O)c1cc(O)c(O)c(O)c1` [CORILAGIN]: the 50% inhibitory concentration (IC50) on Protein kinase C (PKC) [1] stood at 20 µM.

For `COCc1cc(O)c(O)c(O)c1-c1c(COC)cc(O)c(O)c1O`, the 50% inhibitory concentration (IC50) is > 218 µM in test [3], 50 µM in test [4], 98 µM against Protein kinase C (PKC) [1] and 43 µM in test [5].

In the case of `OCc1cc(OCc2ccccc2)c(OCc2ccccc2)c(O)c1-c1c(CO)cc(OCc2ccccc2)c(OCc2ccccc2)c1O`, the IC50 on Protein kinase C (PKC) [1] was > 218 µM.

With `COc1c(OCc2ccccc2)c(OCc2ccccc2)cc2c1-c1c(cc(OCc3ccccc3)c(OCc3ccccc3)c1OC)C[N+]1(C2)Cc2cc(OCc3ccccc3)c(OCc3ccccc3)c(OC)c2-c2c(cc(OCc3ccccc3)c(OCc3ccccc3)c2OC)C1`, the IC50 at Protein kinase C (PKC) [2] is > 272 µM; in test [3] it was 15 µM; against Protein kinase C (PKC) [1], 87 µM.

For the molecule `O=C(O[C@@H]1OC2COC(=O)c3cc(O)c(O)c(O)c3-c3c(cc(O)c(O)c3O)C(=O)OC2C2OC(=O)c3cc(O)c(O)c(O)c3-c3c(cc(O)c(O)c3O)C(=O)OC21)c1cc(O)c(O)c(O)c1` (stereo not given in full), the figures for the IC50 (on Protein kinase C (PKC) [2]; in test [3]; on Protein kinase C (PKC) [1]) were < 50 µM, > 218 µM and 3 µM, respectively.

Consider `CCOC(=O)c1cc(OCc2ccccc2)c(OCc2ccccc2)c(OCc2ccccc2)c1-c1c(C(=O)OCC)cc(OCc2ccccc2)c(OCc2ccccc2)c1OCc1ccccc1`, for which the IC50 at Protein kinase C (PKC) [2] was > 272 µM; in test [3], 19 µM; at Protein kinase C (PKC) [1], 50 µM and 96 µM and 75 µM.

With `CCCCCCCCCCCCC/C=C/[C@@H](O)[C@@H](N)CO` [SPHINGOSINE], the values for the IC50 on Protein kinase C (PKC) [2] and on Protein kinase C (PKC) [1] were 23 µM and 40 µM, respectively.

`Oc1cc2c(c(O)c1O)-c1c(cc(O)c(O)c1O)COC2`: the half-maximal inhibitory concentration (IC50) at Protein kinase C (PKC) [2] is 54 µM; in test [3] it was 31 µM and 29 µM and > 218 µM; in test [4], 34 µM and 30 µM; in test [6], 42 µM and 44 µM; against Protein kinase C (PKC) [1] it was 32 µM and 28 µM and 43 µM; in test [5], 37 µM.

In the case of `COC(=O)c1cc(O)c(O)c(O)c1-c1c(C(=O)OC)cc(O)c(O)c1O`, the IC50 on Protein kinase C (PKC) [1] is > 218 µM.

In the case of `COc1c(OCc2ccccc2)c(OCc2ccccc2)cc(C=O)c1-c1c(C=O)cc(OCc2ccccc2)c(OCc2ccccc2)c1OC`, at Protein kinase C (PKC) [1], the concentration for half-maximal inhibition (IC50) is > 218 µM.
